Source: ChEMBL document CHEMBL1154611 (J Med Chem, 2009)
≈ marks a conversion by molar mass, not a printed value.

Columns and labels:
[1] = test system: Streptococcus pneumoniae; experiment: Antibacterial activity against erythromycin-sensitive Streptococcus pneumoniae ATCC 6301; type: functional
Summary of the method: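 MIC, the minimal growth inhibitory concentration, was determined in routine screening against the highly erythromycin-sensitive strain Streptococcus pneumoniae ATCC6301.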

[2] = target: T1, hERG (KCNH2) (Homo sapiens, UniProt Q12809); experiment: Inhibition of human ERG expressed in HEK cells at 300 uM; type: cell-based, HEK293; details: HEK cells expressing human ERG
T1 sequence (Q12809 whole entry): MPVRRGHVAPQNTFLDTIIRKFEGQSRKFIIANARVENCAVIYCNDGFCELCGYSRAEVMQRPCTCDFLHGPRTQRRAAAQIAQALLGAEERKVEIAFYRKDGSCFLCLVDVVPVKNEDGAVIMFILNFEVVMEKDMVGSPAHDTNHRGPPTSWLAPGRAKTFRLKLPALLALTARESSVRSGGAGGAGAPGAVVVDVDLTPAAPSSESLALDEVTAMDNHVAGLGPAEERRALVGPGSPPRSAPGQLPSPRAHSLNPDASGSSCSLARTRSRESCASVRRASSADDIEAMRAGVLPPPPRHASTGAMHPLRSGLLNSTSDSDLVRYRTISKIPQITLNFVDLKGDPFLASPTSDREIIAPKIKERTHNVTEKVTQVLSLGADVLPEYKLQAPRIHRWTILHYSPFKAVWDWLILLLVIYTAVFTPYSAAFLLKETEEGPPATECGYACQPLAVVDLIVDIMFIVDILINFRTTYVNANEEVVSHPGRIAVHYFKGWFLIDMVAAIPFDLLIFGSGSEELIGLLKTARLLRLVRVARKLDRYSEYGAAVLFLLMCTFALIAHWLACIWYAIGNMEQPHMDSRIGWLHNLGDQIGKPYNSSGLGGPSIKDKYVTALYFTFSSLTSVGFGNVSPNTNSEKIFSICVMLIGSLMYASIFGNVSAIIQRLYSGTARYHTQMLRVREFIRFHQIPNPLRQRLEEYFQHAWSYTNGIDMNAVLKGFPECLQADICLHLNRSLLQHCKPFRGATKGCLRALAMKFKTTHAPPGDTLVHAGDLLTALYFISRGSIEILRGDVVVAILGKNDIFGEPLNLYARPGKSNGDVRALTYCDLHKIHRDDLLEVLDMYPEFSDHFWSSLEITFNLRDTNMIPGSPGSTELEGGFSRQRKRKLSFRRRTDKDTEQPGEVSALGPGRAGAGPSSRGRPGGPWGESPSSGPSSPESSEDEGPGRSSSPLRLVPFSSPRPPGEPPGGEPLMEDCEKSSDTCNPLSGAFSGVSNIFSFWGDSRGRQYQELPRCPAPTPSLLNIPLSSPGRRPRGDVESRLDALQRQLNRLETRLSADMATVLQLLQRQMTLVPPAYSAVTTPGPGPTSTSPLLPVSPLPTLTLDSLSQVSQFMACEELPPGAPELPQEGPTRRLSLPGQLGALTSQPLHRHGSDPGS

[3] = target: Motilin receptor (Oryctolagus cuniculus, UniProt A5A4K8); experiment: Agonist activity at motilin receptor in rabbit smooth muscle assessed as maximal possible tissue contraction; type: functional
Chain of Motilin receptor (A5A4K8 whole entry): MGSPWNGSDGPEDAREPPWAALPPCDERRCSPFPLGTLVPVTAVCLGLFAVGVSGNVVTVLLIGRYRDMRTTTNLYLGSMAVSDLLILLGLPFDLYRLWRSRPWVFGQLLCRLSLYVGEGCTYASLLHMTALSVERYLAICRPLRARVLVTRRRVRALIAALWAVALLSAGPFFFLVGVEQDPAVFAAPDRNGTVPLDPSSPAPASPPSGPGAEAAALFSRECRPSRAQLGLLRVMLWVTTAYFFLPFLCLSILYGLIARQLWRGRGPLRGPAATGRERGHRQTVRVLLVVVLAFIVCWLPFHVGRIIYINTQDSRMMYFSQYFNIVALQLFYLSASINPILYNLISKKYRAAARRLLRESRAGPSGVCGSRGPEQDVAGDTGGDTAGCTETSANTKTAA
Summary of the method: (§1)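 Rabbit smooth muscle contractility assay. EC50 is the concentration giving 50% of the maximal possible contraction. Tachyphylaxis is the % contractile response to an EC90 drug concentration after three cycles of administration and washout.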

[4] = target: T1, hERG (KCNH2); experiment: Inhibition of human ERG expressed in HEK cells at 30 uM; type: cell-based, HEK293; details: HEK cells expressing human ERG
[5] = target: Motilin receptor (Oryctolagus cuniculus) (UniProt A5A4K8); experiment: Agonist activity at motilin receptor in rabbit smooth muscle assessed as tachyphylaxis at EC90 concentration after 4th dose; type: functional; summary of the method: as §1
Chain of Motilin receptor (Oryctolagus cuniculus) (A5A4K8 as listed by the source): as the sequence (A5A4K8 whole entry) above

## CC[C@H]1OC(=O)[C@H](C)[C@@H](O[C@H]2C[C@@](C)(OC)[C@@H](O)[C@H](C)O2)[C@H](C)[C@@H](O[C@@H]2O[C@H](C)C[C@H](N(C)C(C)C)[C@H]2O)[C@](C)(O)C[C@@H](C)[C@H](OCC(=O)Nc2cnccn2)[C@H](C)[C@@H](O)[C@]1(C)O
[1]
  MIC: 128 µg/mL (≈ 142 µM)
[2]
  inhibition at 300 µM: 88%
[3]
  EC50: 69 nM
[4]
  inhibition at 30 µM: 40%

## CC[C@H]1OC(=O)[C@H](C)[C@@H](O[C@H]2C[C@@](C)(OC)[C@@H](O)[C@H](C)O2)[C@H](C)[C@@H](O[C@@H]2O[C@H](C)C[C@H](N(C)C)[C@H]2O)[C@](C)(O)C[C@@H](C)C(=O)[C@H](C)[C@@H](O)[C@]1(C)O [ERYTHROMYCIN]
[1]
  MIC: 0.0025 µg/mL (≈ 0.00341 µM)
[3]
  EC50: 1200 nM
[5]
  Activity: 97%

## CC[C@H]1OC(=O)[C@H](C)[C@@H](O[C@H]2C[C@@](C)(OC)[C@@H](O)[C@H](C)O2)[C@H](C)[C@@H](O[C@@H]2O[C@H](C)C[C@H](N(C)C(C)C)[C@H]2O)[C@](C)(O)C[C@@H](C)[C@H](OCC(N)=O)[C@H](C)[C@@H](O)[C@]1(C)O
[1]
  MIC: > 128 µg/mL
[2]
  inhibition at 300 µM: 51%
[3]
  EC50: 52 nM
[4]
  inhibition at 30 µM: 10%
[5]
  Activity: 92%

## CC[C@H]1OC(=O)[C@H](C)[C@@H](O[C@H]2C[C@@](C)(OC)[C@@H](O)[C@H](C)O2)[C@H](C)[C@@H](O[C@@H]2O[C@H](C)C[C@H](N(C)C(C)C)[C@H]2O)[C@](C)(O)C[C@@H](C)[C@H](OCCCCCC(=O)NC)[C@H](C)[C@@H](O)[C@]1(C)O
[1]
  MIC: 128 µg/mL (≈ 144 µM)
[2]
  inhibition at 300 µM: 61%
[3]
  EC50: 150 nM
[4]
  inhibition at 30 µM: 13%

## CC[C@H]1OC(=O)[C@H](C)[C@@H](O[C@H]2C[C@@](C)(OC)CC(C)O2)[C@H](C)[C@@H](O[C@@H]2O[C@H](C)C[C@H](N(C)CC)[C@H]2O)C2(C)CC(C)=C(O2)[C@H](C)[C@@H](O)[C@H]1C (single isomer, unassigned)
[1]
  MIC: 64 µg/mL (≈ 91.7 µM)
[2]
  inhibition at 300 µM: 100%
[3]
  EC50: 7 nM
[5]
  Activity: 22%

## CC[C@H]1OC(=O)[C@H](C)[C@@H](O[C@H]2C[C@@](C)(OC)[C@@H](O)[C@H](C)O2)[C@H](C)[C@@H](O[C@@H]2O[C@H](C)C[C@H](N(C)C3CCC3)[C@H]2O)[C@](C)(O)C[C@@H](C)[C@H](OCC(=O)NC)[C@H](C)[C@@H](O)[C@]1(C)O
[1]
  MIC: > 128 µg/mL
[2]
  inhibition at 300 µM: 53%
[3]
  EC50: 510 nM
[4]
  inhibition at 30 µM: 12%

## CC[C@H]1OC(=O)[C@H](C)[C@@H](O[C@H]2C[C@@](C)(OC)[C@@H](O)[C@H](C)O2)[C@H](C)[C@@H](O[C@@H]2O[C@H](C)C[C@H](N(C)C(C)C)[C@H]2O)[C@](C)(O)C[C@@H](C)[C@H](OCCCC(=O)NC)[C@H](C)[C@@H](O)[C@]1(C)O
[1]
  MIC: 128 µg/mL (≈ 148 µM)
[2]
  inhibition at 300 µM: 56%
[3]
  EC50: 84 nM
[4]
  inhibition at 30 µM: 13%
[5]
  Activity: 79%

## CCNC(=O)CO[C@@H]1[C@H](C)[C@@H](O)[C@](C)(O)[C@@H](CC)OC(=O)[C@H](C)[C@@H](O[C@H]2C[C@@](C)(OC)[C@@H](O)[C@H](C)O2)[C@H](C)[C@@H](O[C@@H]2O[C@H](C)C[C@H](N(C)C(C)C)[C@H]2O)[C@](C)(O)C[C@H]1C
[1]
  MIC: > 128 µg/mL
[2]
  inhibition at 300 µM: 75%
[3]
  EC50: 67 nM
[4]
  inhibition at 30 µM: 24%
[5]
  Activity: 89%

## CC[C@H]1OC(=O)[C@H](C)[C@@H](O[C@H]2C[C@@](C)(OC)[C@@H](O)[C@H](C)O2)[C@H](C)[C@@H](O[C@@H]2O[C@H](C)C[C@H](N(C)C(C)C)[C@H]2O)[C@](C)(O)C[C@@H](C)[C@H](OCC(=O)N(C)C)[C@H](C)[C@@H](O)[C@]1(C)O
[2]
  inhibition at 300 µM: 29%
[3]
  EC50: 660 nM
[4]
  inhibition at 30 µM: 8%
[5]
  Activity: 95%

## CC[C@H]1OC(=O)[C@H](C)[C@@H](O[C@H]2C[C@@](C)(OC)[C@@H](O)[C@H](C)O2)[C@H](C)[C@@H](O[C@@H]2O[C@H](C)C[C@H](N(C)C(C)C)[C@H]2O)[C@](C)(O)C[C@@H](C)[C@H](OCc2cccc(C(=O)NC)c2)[C@H](C)[C@@H](O)[C@]1(C)O
[2]
  inhibition at 300 µM: 100%
[3]
  EC50: 2100 nM
[4]
  inhibition at 30 µM: 63%

## CC[C@H]1OC(=O)[C@H](C)[C@@H](O[C@H]2C[C@@](C)(OC)[C@@H](O)[C@H](C)O2)[C@H](C)[C@@H](O[C@@H]2O[C@H](C)C[C@H](N(C)C(C)C)[C@H]2O)[C@](C)(O)C[C@@H](C)[C@H](OCC(=O)NOC)[C@H](C)[C@@H](O)[C@]1(C)O
[2]
  inhibition at 300 µM: 82%
[3]
  EC50: 92 nM
[4]
  inhibition at 30 µM: 33%

## CC[C@H]1OC(=O)[C@H](C)[C@@H](O[C@H]2C[C@@](C)(OC)[C@@H](O)[C@H](C)O2)[C@H](C)[C@@H](O[C@@H]2O[C@H](C)C[C@H](N(C)C(C)C)[C@H]2O)[C@](C)(O)C[C@@H](C)[C@H](OCC(=O)NC2CCC2)[C@H](C)[C@@H](O)[C@]1(C)O
[1]
  MIC: 128 µg/mL (≈ 146 µM)
[2]
  inhibition at 300 µM: 100%
[3]
  EC50: 28 nM
[4]
  inhibition at 30 µM: 64%
[5]
  Activity: 75%

## CC[C@H]1OC(=O)[C@H](C)[C@@H](O[C@H]2C[C@@](C)(OC)[C@@H](O)[C@H](C)O2)[C@H](C)[C@@H](O[C@@H]2O[C@H](C)C[C@H](N(C)C(C)C)[C@H]2O)[C@](C)(O)C[C@@H](C)[C@H](OCC(=O)NCc2ccccc2)[C@H](C)[C@@H](O)[C@]1(C)O
[1]
  MIC: 128 µg/mL (≈ 140 µM)
[2]
  inhibition at 300 µM: 100%
[3]
  EC50: 79 nM
[4]
  inhibition at 30 µM: 67%

## CC[C@H]1OC(=O)[C@H](C)[C@@H](O[C@H]2C[C@@](C)(OC)[C@@H](O)[C@H](C)O2)[C@H](C)[C@@H](O[C@@H]2O[C@H](C)C[C@H](N(C)C(C)C)[C@H]2O)[C@](C)(O)C[C@@H](C)[C@H](OCC(=O)Nc2ccncn2)[C@H](C)[C@@H](O)[C@]1(C)O
[2]
  inhibition at 300 µM: 60%
[3]
  EC50: 25 nM
[4]
  inhibition at 30 µM: 16%
[5]
  Activity: 63%

## CC[C@H]1OC(=O)[C@H](C)[C@@H](O[C@H]2C[C@@](C)(OC)[C@@H](O)[C@H](C)O2)[C@H](C)[C@@H](O[C@@H]2O[C@H](C)C[C@H](N(C)C(C)C)[C@H]2O)[C@](C)(O)C[C@@H](C)[C@H](OCC(=O)NC)[C@H](C)[C@@H](O)[C@H]1C
[2]
  inhibition at 300 µM: 67%
[3]
  EC50: 90 nM
[4]
  inhibition at 30 µM: 21%
[5]
  Activity: 86%

## CC[C@H]1OC(=O)[C@H](C)[C@@H](O[C@H]2C[C@@](C)(OC)[C@@H](O)[C@H](C)O2)[C@H](C)[C@@H](O[C@@H]2O[C@H](C)C[C@H](N(C)C(C)C)[C@H]2O)[C@](C)(O)C[C@@H](C)[C@H](OCC(=O)NCC(F)(F)F)[C@H](C)[C@@H](O)[C@]1(C)O
[1]
  MIC: 128 µg/mL (≈ 142 µM)
[2]
  inhibition at 300 µM: 82%
[3]
  EC50: 160 nM
[4]
  inhibition at 30 µM: 30%

## CC[C@H]1OC(=O)[C@H](C)[C@@H](O[C@H]2C[C@@](C)(OC)[C@@H](O)[C@H](C)O2)[C@H](C)[C@@H](O[C@@H]2O[C@H](C)C[C@H](N(C)C(C)C)[C@H]2O)[C@](C)(O)C[C@@H](C)[C@H](OCC(=O)NCCO)[C@H](C)[C@@H](O)[C@]1(C)O
[1]
  MIC: 128 µg/mL (≈ 148 µM)
[2]
  inhibition at 300 µM: 68%
[3]
  EC50: 120 nM
[4]
  inhibition at 30 µM: 29%
[5]
  Activity: 87%

## CC[C@H]1OC(=O)[C@H](C)[C@@H](O[C@H]2C[C@@](C)(OC)[C@@H](O)[C@H](C)O2)[C@H](C)[C@@H](O[C@@H]2O[C@H](C)C[C@H](N(C)C(C)C)[C@H]2O)[C@](C)(O)C[C@@H](C)[C@H](OCC(=O)NC(C)C)[C@H](C)[C@@H](O)[C@]1(C)O
[1]
  MIC: 128 µg/mL (≈ 148 µM)
[2]
  inhibition at 300 µM: 89%
[3]
  EC50: 140 nM
[4]
  inhibition at 30 µM: 26%

## CC[C@H]1OC(=O)[C@H](C)[C@@H](O[C@H]2C[C@@](C)(OC)[C@@H](O)[C@H](C)O2)[C@H](C)[C@@H](O[C@@H]2O[C@H](C)C[C@H](N(C)C(C)C)[C@H]2O)[C@](C)(O)C[C@@H](C)[C@H](OCC(=O)NCCOC)[C@H](C)[C@@H](O)[C@]1(C)O
[1]
  MIC: 128 µg/mL (≈ 146 µM)
[2]
  inhibition at 300 µM: 93%
[3]
  EC50: 50 nM
[4]
  inhibition at 30 µM: 33%

## CC[C@H]1OC(=O)[C@H](C)[C@@H](O[C@H]2C[C@@](C)(OC)[C@@H](O)[C@H](C)O2)[C@H](C)[C@@H](O[C@@H]2O[C@H](C)C[C@H](N(C)C(C)C)[C@H]2O)[C@](C)(O)C[C@@H](C)[C@H](OCC(=O)NC2CC2)[C@H](C)[C@@H](O)[C@]1(C)O
[1]
  MIC: 128 µg/mL (≈ 149 µM)
[2]
  inhibition at 300 µM: 60%
[3]
  EC50: 31 nM
[4]
  inhibition at 30 µM: 23%
[5]
  Activity: 82%

## CC[C@H]1OC(=O)[C@H](C)[C@@H](O[C@H]2C[C@@](C)(OC)[C@@H](O)[C@H](C)O2)[C@H](C)[C@@H](O[C@@H]2O[C@H](C)C[C@H](N(C)C(C)C)[C@H]2O)[C@](C)(O)C[C@@H](C)[C@H](OCc2ccc(C(=O)NC)cc2)[C@H](C)[C@@H](O)[C@]1(C)O
[3]
  EC50: 1500 nM

## CC[C@H]1OC(=O)[C@H](C)[C@@H](O[C@H]2C[C@@](C)(OC)[C@@H](O)[C@H](C)O2)[C@H](C)[C@@H](O[C@@H]2O[C@H](C)C[C@H](N(C)C(C)C)[C@H]2O)[C@](C)(O)C[C@@H](C)[C@H](OCC(=O)NC2CCOCC2)[C@H](C)[C@@H](O)[C@]1(C)O
[1]
  MIC: > 128 µg/mL
[2]
  inhibition at 300 µM: 67%
[3]
  EC50: 120 nM
[4]
  inhibition at 30 µM: 23%
[5]
  Activity: 88%

## CC[C@H]1OC(=O)[C@H](C)[C@@H](O[C@H]2C[C@@](C)(OC)[C@@H](O)[C@H](C)O2)[C@H](C)[C@@H](O[C@@H]2O[C@H](C)C[C@H](N(C)C(C)C)[C@H]2O)[C@](C)(O)C[C@@H](C)[C@H](OCCCCC(=O)NC)[C@H](C)[C@@H](O)[C@]1(C)O
[2]
  inhibition at 300 µM: 45%
[3]
  EC50: 270 nM
[4]
  inhibition at 30 µM: 3%
